In ChEMBL document CHEMBL4808162, “Constraining the Side Chain of C-Terminal Amino Acids in Apelin-13 Greatly Increases Affinity, Modulates Signaling, and Improves the Pharmacokinetic Profile” (J Med Chem, 2021):
Peptide text beside a SMILES is read from it.

Experiments:
Apelin receptor [1] = target: T1, Apelin receptor (Homo sapiens, UniProt P35414); experiment: Agonist activity at human APJ receptor expressed in HEK293 cells co-expressing Rlucll-beta-arrestin2 assessed as induction of beta-arrestin2 recruitment to receptor incubated for 30 mins by BRET assay; format: functional, cell-based
T1 sequence (P35414 whole entry): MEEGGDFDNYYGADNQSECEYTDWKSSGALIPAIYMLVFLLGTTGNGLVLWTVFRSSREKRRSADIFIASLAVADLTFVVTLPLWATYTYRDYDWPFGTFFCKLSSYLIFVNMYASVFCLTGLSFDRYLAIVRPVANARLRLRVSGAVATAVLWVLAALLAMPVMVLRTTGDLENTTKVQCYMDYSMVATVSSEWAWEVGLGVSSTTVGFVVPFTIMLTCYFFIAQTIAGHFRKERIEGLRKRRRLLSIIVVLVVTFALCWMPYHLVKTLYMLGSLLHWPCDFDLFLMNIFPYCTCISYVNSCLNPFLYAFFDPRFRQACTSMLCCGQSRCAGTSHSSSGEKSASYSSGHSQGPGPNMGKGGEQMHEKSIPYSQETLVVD

Apelin receptor [2] = target: T1, Apelin receptor; experiment: Displacement of [125I] [NIe75,Tyr77]Pyr-apelin-13 from YFP-tagged human APJ receptor expressed in HEK293 cells incubated for 1 hr by gamma counting analysis; format: cell-based
Apelin receptor [3] = target: T1, Apelin receptor; experiment: Agonist activity at human APJ receptor expressed in HEK293T cells co-expressing Galphai1 RlucII assessed as dissociation of Galphai1 from Gbetta/gamma subunit measured using coelenterazine luciferase substrate incubated for 5 mins by BRET assay; format: functional, cell-based, HEK293
[4] = target: Angiotensin-converting enzyme 2 (Rattus norvegicus, UniProt Q5EGZ1); experiment: Stability of the compound assessed as recombinant rat ACE2-mediated degradation measured up to 24 hrs by UPLC-MS analysis; format: ADME
Sequence of Angiotensin-converting enzyme 2 (Q5EGZ1 whole entry): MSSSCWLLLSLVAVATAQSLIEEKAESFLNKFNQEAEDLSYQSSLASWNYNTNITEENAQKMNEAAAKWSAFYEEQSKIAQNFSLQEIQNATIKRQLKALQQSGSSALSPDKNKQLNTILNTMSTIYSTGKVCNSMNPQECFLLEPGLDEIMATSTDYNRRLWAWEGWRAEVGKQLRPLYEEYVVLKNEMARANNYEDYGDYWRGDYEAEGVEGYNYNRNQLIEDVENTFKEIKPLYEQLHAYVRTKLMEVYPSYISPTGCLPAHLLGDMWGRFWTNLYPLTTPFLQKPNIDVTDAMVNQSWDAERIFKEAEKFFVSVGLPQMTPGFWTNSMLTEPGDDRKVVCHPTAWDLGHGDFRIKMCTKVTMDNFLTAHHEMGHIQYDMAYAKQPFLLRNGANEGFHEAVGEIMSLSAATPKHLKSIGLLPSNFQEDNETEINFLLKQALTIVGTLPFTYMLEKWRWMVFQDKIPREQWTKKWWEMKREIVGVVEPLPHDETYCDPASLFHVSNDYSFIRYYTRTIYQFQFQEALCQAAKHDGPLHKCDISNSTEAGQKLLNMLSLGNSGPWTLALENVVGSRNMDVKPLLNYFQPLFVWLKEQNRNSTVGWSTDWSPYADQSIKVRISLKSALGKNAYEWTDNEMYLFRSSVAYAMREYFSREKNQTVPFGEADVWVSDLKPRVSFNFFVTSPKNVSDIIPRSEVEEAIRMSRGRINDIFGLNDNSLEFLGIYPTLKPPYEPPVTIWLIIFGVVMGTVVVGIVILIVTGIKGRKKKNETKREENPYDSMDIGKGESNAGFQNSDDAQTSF
Summary of the method: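 Recombinant rat ACE2 at 20 nM final in 100 mM Tris-HCl, 100 mM NaCl, 10 μM ZnCl2, pH 7.4. Peptide at 50 μM final with N,N-dimethylbenzamide internal standard, incubated 1, 2 and 24 h at 37 °C with shaking. Reaction stopped with EDTA; blank used pre-inactivated enzyme. Remaining peptide measured by UPLC-MS in SIM mode, oxidized forms summed; n = 3.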

Apelin receptor [5] = target: T1, Apelin receptor; experiment: Agonist activity at human APJ receptor expressed in HEK293T cells co-expressing PDZ-Rho-Gef-RLucll and rGFP-CAAX assessed as induction of recruitment of Galpha12 to cell membrane using coelenterazine luciferase substrate incubated for 5 mins by BRET assay; format: functional, cell-based, HEK293
[6] = Stability in Sprague-Dawley rat plasma assessed as half life measured up to 24 hrs by UPLC-MS analysis; format: ADME, cell-free
Summary of the method: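 Peptide (6 μL of 1 mM aqueous solution) incubated with 27 μL male Sprague-Dawley rat plasma at 37 °C. Time points 0, 1, 2, 4, 7, 24 h, or 0–120 min for labile peptides. Reaction quenched with acetonitrile-ethanol containing N,N-dimethylbenzamide internal standard, filtered, then UPLC-MS. t1/2 from one-phase exponential decay; at least three experiments.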

Rattus norvegicus = experiment: Hypotensive effect in Sprague-Dawley rat assessed as drop in mean arterial blood pressure at 19.6 nmol/kg, iv bolus injection measured after 1 min; format: functional
Summary of the method: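 Male Sprague-Dawley rats (250−300 g) under ketamine/xylazine (87/13 mg/kg i.m.) on a thermostatic pad. Mean arterial pressure recorded through a right carotid catheter. Saline vehicle bolus given, then 5 min later the peptide i.v. at 19.6 nmol/kg (n = 5) or 65 nmol/kg.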

[7] = Clearance in Sprague-Dawley rat plasma at 3 mg/kg, iv bolus injection measured up to 240 mins by LC-MS/MS analysis; format: ADME, organism-based
Summary of the method: (§1)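 Male Sprague-Dawley rats (250−300 g, 8−10 weeks), jugular vein catheter placed 24 h before dosing, n = 3. Single i.v. bolus in 0.9% saline at 3 mg/kg. Blood drawn at 5, 10, 30, 60, 120, 240 min into K2-EDTA tubes. Plasma cleaned by acetonitrile precipitation and HLB, then quantified by LC-MS/MS.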

[8] = Half life in Sprague-Dawley rat plasma at 3 mg/kg, iv bolus injection measured up to 240 mins by LC-MS/MS analysis; format: ADME, organism-based; summary of the method: as §1
[9] = AUCtot in Sprague-Dawley rat plasma at 3 mg/kg, iv bolus injection measured up to 240 mins by LC-MS/MS analysis; format: ADME, organism-based; parameters: route intravenous, dose 3 mg/kg, time <=240; details: in vivo, 4 h; summary of the method: as §1

EC50 (Apelin receptor [1]; hek293)	Ki (Apelin receptor [2]; hek293)	EC50 (Apelin receptor [3]; hek293)	Stabilty [4]	EC50 (Apelin receptor [5]; hek293)	half-life [6]	EC50 (Apelin receptor [1])	Ki (Apelin receptor [2])	EC50 (Apelin receptor [3])	EC50 (Apelin receptor [5])	clearance [7]	half-life [8]	AUC [9]	Structure (SMILES)	Activity (Rattus norvegicus)
38 nM	0.18 nM	3.8 nM	Unstable	17 nM	0.2 h	–	–	–	–	–	–	–	CCCC[C@H](NC(=O)[C@@H]1CCCN1C(=O)CNC(=O)[C@H](CCCCN)NC(=O)[C@H](Cc1cnc[nH]1)NC(=O)[C@H](CO)NC(=O)[C@H](CC(C)C)NC(=O)[C@H](CCCNC(=N)N)NC(=O)[C@@H]1CCCN1C(=O)[C@H](CCCNC(=N)N)NC(=O)[C@@H]1CCC(=O)N1)C(=O)N[C@@H](Cc1c[nH]c2ccccc12)C(=O)N[C@@H](Cc1ccccc1)C(=O)O	–
–	–	–	–	–	–	–	–	–	–	–	–	–	CCCC[C@H](NC(=O)[C@@H]1CCCN1C(=O)CNC(=O)[C@H](CCCCN)NC(=O)[C@H](Cc1cnc[nH]1)NC(=O)[C@H](CO)NC(=O)[C@H](CC(C)C)NC(=O)[C@H](CCCNC(=N)N)NC(=O)[C@@H]1CCCN1C(=O)[C@H](CCCNC(=N)N)NC(=O)[C@@H]1CCC(=O)N1)C(=O)N[C@H]1Cc2c([nH]c3ccccc23)CN([C@@H](Cc2ccccc2)C(=O)O)C1=O [listing 1 of 2 here]	30 mmHg
–	–	–	–	–	3.4 h	32 nM	0.09 nM	1.6 nM	15 nM	–	–	–	CCCC[C@H](NC(=O)[C@@H]1CCCN1C(=O)CNC(=O)[C@H](CCCCN)NC(=O)[C@H](Cc1cnc[nH]1)NC(=O)[C@H](CO)NC(=O)[C@H](CC(C)C)NC(=O)[C@H](CCCNC(=N)N)NC(=O)[C@@H]1CCCN1C(=O)[C@H](CCCNC(=N)N)NC(=O)[C@@H]1CCC(=O)N1)C(=O)N[C@@H](Cc1cccc2ccccc12)C(=O)N1Cc2ccccc2C[C@@H]1C(=O)O	–
–	–	–	Stable	–	7.3 h	36 nM	0.08 nM	3.8 nM	2.8 nM	27 mL/min/kg	0.433 h	0.12 mg·min/mL	CCCC[C@H](NC(=O)[C@@H]1CCCN1C(=O)CNC(=O)[C@H](CCCCN)NC(=O)[C@H](Cc1cnc[nH]1)NC(=O)[C@H](CO)NC(=O)[C@H](CC(C)C)NC(=O)[C@H](CCCNC(=N)N)NC(=O)[C@@H]1CCCN1C(=O)[C@H](CCCNC(=N)N)NC(=O)[C@@H]1CCC(=O)N1)C(=O)N[C@@H](Cc1cccc2ccccc12)C(=O)NC(Cc1ccccc1)(Cc1ccccc1)C(=O)O (HELM PEPTIDE1{[Glp].R.P.R.L.S.H.K.G.P.[Nle].[O=C([C@H](Cc1cccc2ccccc12)N[*:1])[*:2]].[O=C(O)C(Cc1ccccc1)(Cc1ccccc1)N[*:1]]}$$$$V2.0) [listing 1 of 2 here]	–
–	–	–	–	–	7.8 h	96 nM	1.01 nM	6 nM	25 nM	–	–	–	CCCC[C@H](NC(=O)[C@@H]1CCCN1C(=O)CNC(=O)[C@H](CCCCN)NC(=O)[C@H](Cc1cnc[nH]1)NC(=O)[C@H](CO)NC(=O)[C@H](CC(C)C)NC(=O)[C@H](CCCNC(=N)N)NC(=O)[C@@H]1CCCN1C(=O)[C@H](CCCNC(=N)N)NC(=O)[C@@H]1CCC(=O)N1)C(=O)N[C@H](Cc1cccc2ccccc12)C(=O)N1Cc2[nH]c3ccccc3c2C[C@@H]1C(=O)O	–
25 nM	0.08 nM	2.5 nM	Stable	11 nM	5.8 h	–	–	–	–	23 mL/min/kg	0.333 h	0.13 mg·min/mL	CCCC[C@H](NC(=O)[C@@H]1CCCN1C(=O)CNC(=O)[C@H](CCCCN)NC(=O)[C@H](Cc1cnc[nH]1)NC(=O)[C@H](CO)NC(=O)[C@H](CC(C)C)NC(=O)[C@H](CCCNC(=N)N)NC(=O)[C@@H]1CCCN1C(=O)[C@H](CCCNC(=N)N)NC(=O)[C@@H]1CCC(=O)N1)C(=O)N[C@H]1Cc2c([nH]c3ccccc23)CN([C@@H](Cc2ccccc2)C(=O)O)C1=O [listing 2 of 2 here]	–
–	–	–	–	–	6.3 h	34 nM	0.16 nM	4.1 nM	10 nM	–	–	–	CCCC[C@H](NC(=O)[C@@H]1CCCN1C(=O)CNC(=O)[C@H](CCCCN)NC(=O)[C@H](Cc1cnc[nH]1)NC(=O)[C@H](CO)NC(=O)[C@H](CC(C)C)NC(=O)[C@H](CCCNC(=N)N)NC(=O)[C@@H]1CCCN1C(=O)[C@H](CCCNC(=N)N)NC(=O)[C@@H]1CCC(=O)N1)C(=O)N[C@H](Cc1cccc2ccccc12)C(=O)N1Cc2ccccc2C(C)(C)C1C(=O)O (stereo partly specified)	–
–	–	–	–	–	–	–	–	–	–	–	–	–	CCCC[C@H](NC(=O)[C@@H]1CCCN1C(=O)CNC(=O)[C@H](CCCCN)NC(=O)[C@H](Cc1cnc[nH]1)NC(=O)[C@H](CO)NC(=O)[C@H](CC(C)C)NC(=O)[C@H](CCCNC(=N)N)NC(=O)[C@@H]1CCCN1C(=O)[C@H](CCCNC(=N)N)NC(=O)[C@@H]1CCC(=O)N1)C(=O)N[C@@H](Cc1cccc2ccccc12)C(=O)NC(Cc1ccccc1)(Cc1ccccc1)C(=O)O (HELM PEPTIDE1{[Glp].R.P.R.L.S.H.K.G.P.[Nle].[O=C([C@H](Cc1cccc2ccccc12)N[*:1])[*:2]].[O=C(O)C(Cc1ccccc1)(Cc1ccccc1)N[*:1]]}$$$$V2.0) [listing 2 of 2 here]	30 mmHg
41 nM	0.12 nM	4.4 nM	–	9.2 nM	0.4 h	–	–	–	–	–	–	–	CCCC[C@H](NC(=O)[C@@H]1CCCN1C(=O)CNC(=O)[C@H](CCCCN)NC(=O)[C@H](Cc1cnc[nH]1)NC(=O)[C@H](CO)NC(=O)[C@H](CC(C)C)NC(=O)[C@H](CCCNC(=N)N)NC(=O)[C@@H]1CCCN1C(=O)[C@H](CCCNC(=N)N)NC(=O)[C@@H]1CCC(=O)N1)C(=O)N[C@@H](Cc1cccc2ccccc12)C(=O)N[C@@H](Cc1ccccc1)C(=O)O	–
33 nM	0.08 nM	4.2 nM	–	28 nM	6.1 h	–	–	–	–	–	–	–	CCCC[C@H](NC(=O)[C@@H]1CCCN1C(=O)CNC(=O)[C@H](CCCCN)NC(=O)[C@H](Cc1cnc[nH]1)NC(=O)[C@H](CO)NC(=O)[C@H](CC(C)C)NC(=O)[C@H](CCCNC(=N)N)NC(=O)[C@@H]1CCCN1C(=O)[C@H](CCCNC(=N)N)NC(=O)[C@@H]1CCC(=O)N1)C(=O)N[C@H](Cc1cccc2ccccc12)C(=O)N1Cc2ccccc2C[C@H]1C(=O)O	–
–	–	–	–	–	5.3 h	44 nM	0.4 nM	4.3 nM	111 nM	–	–	–	CCCC[C@H](NC(=O)[C@@H]1CCCN1C(=O)CNC(=O)[C@H](CCCCN)NC(=O)[C@H](Cc1cnc[nH]1)NC(=O)[C@H](CO)NC(=O)[C@H](CC(C)C)NC(=O)[C@H](CCCNC(=N)N)NC(=O)[C@@H]1CCCN1C(=O)[C@H](CCCNC(=N)N)NC(=O)[C@@H]1CCC(=O)N1)C(=O)N[C@H](Cc1cccc2ccccc12)C(=O)N1Cc2ccccc2C(C)C1C(=O)O (stereo partly specified)	–
–	–	–	–	–	1.3 h	67 nM	1.1 nM	2.5 nM	88 nM	–	–	–	CCCC[C@H](NC(=O)[C@@H]1CCCN1C(=O)CNC(=O)[C@H](CCCCN)NC(=O)[C@H](Cc1cnc[nH]1)NC(=O)[C@H](CO)NC(=O)[C@H](CC(C)C)NC(=O)[C@H](CCCNC(=N)N)NC(=O)[C@@H]1CCCN1C(=O)[C@H](CCCNC(=N)N)NC(=O)[C@@H]1CCC(=O)N1)C(=O)N1CCC[C@H]1C(=O)N1Cc2ccccc2C[C@H]1C(=O)O	–
–	–	–	–	–	> 24 h	95 nM	1.1 nM	10 nM	178 nM	–	–	–	CCCC[C@H](NC(=O)[C@@H]1CCCN1C(=O)CNC(=O)[C@H](CCCCN)NC(=O)[C@H](Cc1cnc[nH]1)NC(=O)[C@H](CO)NC(=O)[C@H](CC(C)C)NC(=O)[C@H](CCCNC(=N)N)NC(=O)[C@@H]1CCCN1C(=O)[C@H](CCCNC(=N)N)NC(=O)[C@@H]1CCC(=O)N1)C(=O)N[C@H](Cc1cccc2ccccc12)C(=O)N[C@H](Cc1cc(C2CCCC2)c(O)c(C2CCCC2)c1)C(=O)O	–
